Measurements taken from ChEMBL document CHEMBL4177552, “Synthesis and hyperpolarisation of eNOS substrates for quantification of NO production by 1H NMR spectroscopy” (Bioorg Med Chem, 2017).
Where a SMILES comes first, the peptide text is derived from it.

Legend:
[1] = target: T1, Nitric oxide synthase 3 (Bos taurus) (UniProt P29473); assay: Substrate activity at recombinant bovine eNOS assessed as enzyme mediated nitrite production after 40 mins by Griess reagent base LDH assay
T1 sequence (whole entry): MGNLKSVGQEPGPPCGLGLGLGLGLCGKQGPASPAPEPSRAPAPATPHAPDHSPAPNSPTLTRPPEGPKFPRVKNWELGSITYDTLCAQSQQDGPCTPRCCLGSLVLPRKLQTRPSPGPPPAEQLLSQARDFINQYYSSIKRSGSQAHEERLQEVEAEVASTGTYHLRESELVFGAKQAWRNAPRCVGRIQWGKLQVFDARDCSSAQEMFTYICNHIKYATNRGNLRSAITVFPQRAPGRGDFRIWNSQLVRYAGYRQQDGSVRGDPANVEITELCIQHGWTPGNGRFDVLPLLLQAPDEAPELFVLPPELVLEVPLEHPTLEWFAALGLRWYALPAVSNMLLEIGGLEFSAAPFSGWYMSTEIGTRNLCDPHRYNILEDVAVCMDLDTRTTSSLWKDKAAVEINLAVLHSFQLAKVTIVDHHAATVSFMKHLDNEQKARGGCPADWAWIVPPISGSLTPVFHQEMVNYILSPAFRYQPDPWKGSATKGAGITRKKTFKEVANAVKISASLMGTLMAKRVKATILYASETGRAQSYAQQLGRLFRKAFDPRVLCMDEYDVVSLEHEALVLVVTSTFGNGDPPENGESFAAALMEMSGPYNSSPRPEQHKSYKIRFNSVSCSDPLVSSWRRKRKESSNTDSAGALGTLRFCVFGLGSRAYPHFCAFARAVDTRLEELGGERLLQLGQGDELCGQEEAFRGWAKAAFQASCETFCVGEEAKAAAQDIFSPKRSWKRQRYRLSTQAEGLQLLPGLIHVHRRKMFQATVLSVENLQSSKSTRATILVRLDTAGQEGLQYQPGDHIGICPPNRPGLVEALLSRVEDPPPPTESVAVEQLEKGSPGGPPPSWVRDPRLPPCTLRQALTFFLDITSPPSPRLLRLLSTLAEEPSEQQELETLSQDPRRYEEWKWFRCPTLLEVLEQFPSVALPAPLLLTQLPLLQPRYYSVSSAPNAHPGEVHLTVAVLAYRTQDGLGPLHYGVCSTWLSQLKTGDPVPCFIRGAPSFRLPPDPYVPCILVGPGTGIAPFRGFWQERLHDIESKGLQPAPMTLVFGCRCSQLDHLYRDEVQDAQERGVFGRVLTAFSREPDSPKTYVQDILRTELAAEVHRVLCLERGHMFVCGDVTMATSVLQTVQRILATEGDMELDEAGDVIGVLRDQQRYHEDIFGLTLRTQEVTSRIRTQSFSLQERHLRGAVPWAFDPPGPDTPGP
In short: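 Run for 40 min alongside an l-arginine positive control and a negative control. Stopped with ice-cold 20 mM HEPES pH 5.5, 2 mM EDTA, 2 mM EGTA. NO-derived nitrite quantified by Griess colorimetry (nitrate/nitrite LDH method).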

[2] = Drug metabolism is PBS buffer assessed as compound conversion after 3 hrs by 1H NMR spectroscopy

N=C(N)NCCC[C@H](N)C(=O)NCc1ccncc1
Activity [1]: 48 µM

CN(Cc1ccncc1)C(=O)[C@@H](N)CCCNC(=N)N
Activity [1]: 21 µM

N=C(N)NCCC[C@H](N)C(=O)Nc1ccncc1
Activity [1]: 22 µM | degraded at 3 h [2]: 41%

N=C(N)NCCC[C@H](N)C(=O)NCc1cccnc1
Activity [1]: 22 µM

N/C(=N\O)NCCC[C@H](N)C(=O)NCc1ccncc1
Activity [1]: 26 µM

CC(=O)N[C@@H](CCCN/C(N)=N/O)C(=O)NCc1ccncc1
Activity [1]: 27 µM

N=C(N)NCCC[C@H](N)C(=O)O
Activity [1]: 25 µM

N/C(=N\O)NCCCCC(=O)NCc1ccncc1
Activity [1]: 29 µM

CC(NC(=O)[C@@H](N)CCCNC(=N)N)c1ccncc1 (stereo partly drawn)
Activity [1]: 20 µM

N=C(N)NCCC[C@H](N)C(=O)N[C@@H](Cc1cccnc1)C(=O)O (HELM PEPTIDE1{R.[O=C(O)[C@H](Cc1cccnc1)N[*:1]]}$$$$V2.0)
Activity [1]: 38 µM

CC(NC(=O)[C@@H](N)CCCNC(=N)N)c1cccnc1 (stereo partly drawn)
Activity [1]: 26 µM

CN(Cc1cccnc1)C(=O)[C@@H](N)CCCNC(=N)N
Activity [1]: 23 µM
